Reference: the EternaBench riboswitch data

Tested on: MS2 coat protein
Test: apparent Kd, MS2 coat protein; higher = weaker binding; RNA-MaP array; FMN 200 µM where present
How it was run: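 Stalled E. coli RNA polymerase transcribed the designs on Illumina sequencing-chip clusters. SNAP-549-labelled MS2 coat protein was titrated from 0.7 or 1.5 nM, doubling to 3 µM, without and then with constant ligand, in 100 mM Tris-HCl pH 7.5, 80 mM KCl, 4 mM MgCl2, BSA, DTT, yeast tRNA and Tween-20. Per-cluster binding curves were fitted to green signal normalised to red-channel RNA signal and control-cluster median Fmax. The apparent Kd is the median of the filtered fits.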

[1] = designed as: OFF switch for flavin mononucleotide, no ligand
[2] = ligand present: flavin mononucleotide, designed as: OFF switch for flavin mononucleotide
[3] = designed as: ON switch for flavin mononucleotide, no ligand
[4] = ligand present: flavin mononucleotide, designed as: ON switch for flavin mononucleotide

ACAUUUAUAUCAGGAUAUACAAUACAAUGAUUAGUAGAAGGGAUUAAUACAUGAGGAUCACCCAUGUCAUGUGUCAUAAUAACC
apparent Kd [1]: 25.8 nM | apparent Kd [2]: 19.6 nM

CACCAGCGAGGAUAUACACGUGGUCUCCACUCCCGGUGGUAACAUGAGGAUCACCCAUGUAGAAGGCGCAACAU
apparent Kd [1]: 42 nM | apparent Kd [2]: 220 nM

AAUUAGGUCACAGGAUAUACUUCAUCCAUAGAUGUAGAAGGGUGUCAGAAUAAUUUCUUACAUGAGGAUCACCCAUGUUUCCAC
apparent Kd [3]: 108 nM | apparent Kd [4]: 48.1 nM

AAUAUGUUGCAGAAGGUUAUAUUUUUUUCGUACCUCAUGACAUGAGGAUCACCCAUGUAUUUGUUGAAGGAUAUGCAAUAUAUU
apparent Kd [1]: 21.5 nM | apparent Kd [2]: 17.7 nM

AAAAUACAUGAGGAUCACCCAUGUUAGGAUAUGCAAAGCCCAGUUAGCUUUUGGGUAGGUAGAAGGGACGGGUA
apparent Kd [1]: 23.4 nM | apparent Kd [2]: 20.2 nM

UUAUGAGAGCAGGAUAUCUUAUUUUUUUUUUGUGGAGAAGGGCUGACAUGAGGAUCACCCAUGUGGUCCUAGAU
apparent Kd [1]: 27.9 nM | apparent Kd [2]: 32.9 nM

UACAUGAGGAUCACCCAUGUUUUGUCGUGUAUGGUAUUUAUCUAGGAUAUCAAUUGAUUUAAUUAUGAGAAGGAGAAUAUUAAU
apparent Kd [1]: 36.5 nM | apparent Kd [2]: 30.7 nM

CCUCGACAUGAGGAUCACCCAUGUAAGGAUAUUCUAGGACGUGUUUUUCGUAGCUUUAGAAGAAGGUGCAGGUU
apparent Kd [1]: 49.5 nM | apparent Kd [2]: 175 nM

CUGUUUCGUGUAGGAUAUGCAUAUUCCCAUUAUGCAGAAGGACAUGAGGAUCACCCAUGUAUGUUAUUAUCAUGUGUUACAUGC
apparent Kd [1]: 51 nM | apparent Kd [2]: 432 nM

AAAAAACAUGAGGAUCACCCAUGUGAGGAUAUGCGAAAAAAAAAAAAAAAAAAAAAAAGUAGAAGGCACAAAAA
apparent Kd [1]: 48.5 nM | apparent Kd [2]: 173 nM

GGAUUAAUAGCCCACAUGAGGAUCACCCAUGUAGUAUUUUACAAGGAUAUGGUGGGACUUCGUGGCCAGAAGGUGUAAAGGAUC
apparent Kd [3]: 451 nM | apparent Kd [4]: 397 nM

UCGAUGCUAGGAUAUACUUAUAAAACUACUGUAGAGUCUUCACAUGAGGAUCACCCAUGUAGAAGGAGCAUCUA
apparent Kd [1]: 20 nM | apparent Kd [2]: 16 nM

UUGGUAUUCGUAGGAUAUCCGUCGCCACCGUGUGGAGAAGGACGAACAUGAGGAUCACCCAUGUAUCAUGGUGUGGGCGUUGUC
apparent Kd [1]: 92.5 nM | apparent Kd [2]: 90.1 nM

GGUGGCGCCUAGAAGGCCGGCCAAGAAGGAGCCGGAGGAUAUAGGCCUACAUGAGGAUCACCCAUGUGGCUUAGUCAUAUGGUU
apparent Kd [1]: 22.4 nM | apparent Kd [2]: 120 nM

UAAUCUCAGAUAGGAUAUAUAGGAUAAUUUAAGACCGAACAUGAGGAUCACCCAUGUGAUUAUUCGUAGAAGGAUCAAUGACCC
apparent Kd [3]: 78.3 nM | apparent Kd [4]: 76.2 nM

UGAGAUGUAGUAGGAUAUCAGGUUACAUGAGGAUCACCCAUGUUAGAUUGGUGGAUAGAUGUUGAUGAGAAGGACUUUUGAGUU
apparent Kd [1]: 63.5 nM | apparent Kd [2]: 100 nM

ACAUACAUUCGAGGAUAUCGGUGAACAAAUUAACGAGAAGGCGAAAUACUUUUUAAUCUUAUAAACAUGAGGAUCACCCAUGUA
apparent Kd [3]: 19.9 nM | apparent Kd [4]: 20.7 nM

AUUCUAAUAGCAGGAUAUCCCAGUAUCCUAAGUCAAAAGUUUUUGACAUGAGGAUCACCCAUGUGGGAGAAGGGCUCUGGAUAA
apparent Kd [1]: 111 nM | apparent Kd [2]: 65.8 nM

GUAGCAUACGGAGGAUAUUCAUUAAAACAUGAGGAUCACCCAUGUAAAUUGGGAGAAGGCCGUAUGCUACAAGAGCGAAAGCUC
apparent Kd [3]: 18.3 nM | apparent Kd [4]: 5.48 nM

UUUAUACAUGAGGAUCACCCAUGUGAGGAUAUGCUUUAUUAUUAUUAUUAUUAUUAUUGCAGAAGGUACGUUAU
apparent Kd [1]: 35.7 nM | apparent Kd [2]: 36.1 nM

AAAUGCCUGUCGAUGCUCGACAUGAGGAUCACCCAUGUACAGCAGGAUAUGCGGAACUAACUCGUGCAGAAGGGCUGUACCUAA
apparent Kd [1]: 102 nM | apparent Kd [2]: 144 nM

AGCCUGAGUCGAGGAUAUUAUGGAUCCUUUAAUACAUGAGGAUCACCCAUGUAAUUAAUUAUACAUGAGAAGGUGACUCAGGCA
apparent Kd [3]: 265 nM | apparent Kd [4]: 25.1 nM

UUCAGCUCGUGAGGAUAUACAUGUGCUGGAUACAGCACUAUUAUGUUCACAUGAGGAUCACCCAUGUAGAAGGCACGAGCUGAG
apparent Kd [1]: 16.6 nM | apparent Kd [2]: 21.4 nM

GAUCCACAUGAGGAUCACCCAUGUGAGGAUAUGAUACUAUGUACUUCGGUACAUAGUAUCAGAAGGCACGGGUC
apparent Kd [1]: 84.1 nM | apparent Kd [2]: 206 nM

AUCAGCUCGUCAGGAUAUACGUGACUGCGUCAGCAGUGUGGUAAGAUCACAUGAGGAUCACCCAUGUAGAAGGGACGAGCUGAU
apparent Kd [1]: 53.2 nM | apparent Kd [2]: 580 nM

GAAAACGCAGAGGAUAUUCCAGAUCUAAGCUGCGAAGAAGGCUGCACAUGAGGAUCACCCAUGUGGUCUUUAAA
apparent Kd [1]: 18.8 nM | apparent Kd [2]: 116 nM

UUAUACGGUGAGGAUAUCUUCACUAAAGUGUGAAGAGAAGGCGCUACAUGAGGAUCACCCAUGUCUAUGGGCAG
apparent Kd [1]: 556 nM | apparent Kd [2]: 755 nM

GUAGCAUACCAAGGAUAUUCAGGGCUUGGAUAGACAUGAGGAUCACCCAUGUGGCGAAAGUCUAGGGAGAAGGUGGUAUGCUAC
apparent Kd [3]: 16 nM | apparent Kd [4]: 13.8 nM

AUCAAUCAUGUAGGAUAUGCGUGGCGAAGCUAUGCAGAAGGACAUGAGGAUCACCCAUGUCUUUCUGUCUGCGUACGGACAGGA
apparent Kd [1]: 19.4 nM | apparent Kd [2]: 72.9 nM

ACCUUACAUGAGGAUCACCCAUGUCAGGAUAUCUCGGACAGCUGAAAACCAGCCGUCCAGAGAAGGGACGAGGA
apparent Kd [1]: 13.4 nM | apparent Kd [2]: 14.4 nM

CCAUCGUGUGUGAGGAUAUGCUGGACCUUGGUUCAGCAGAAGGCACAUGAGGAUCACCCAUGUGAAUACGGUGG
apparent Kd [1]: 18.9 nM | apparent Kd [2]: 32.3 nM

GGUCGUCAAGUCAGGAUAUCGUAUAGUAGAUAUAACGAGAAGGGACAUGAGGAUCACCCAUGUCGUCUCAUCAG
apparent Kd [1]: 19 nM | apparent Kd [2]: 29 nM

UCCUCUUUGAAGAAGGCGUGGUUAUGCUAGCCGCGAGGAUAUUCACAUGAGGAUCACCCAUGUGGAUUUCAGUCCGCUCAAAAC
apparent Kd [1]: 10.2 nM | apparent Kd [2]: 22.9 nM

AGAUAGAUAGCGAUAUGAUCGAGAGAUCAUGUCGCUAAAUUUAGAAGGACAUGAGGAUCACCCAUGUAGGAUAUGGGUAUAGAA
apparent Kd [3]: 404 nM | apparent Kd [4]: 149 nM

CUUUUGUGAGGAUAUUAGUAGUAAAUGAAUAAAAUUAUUACUGAGAAGGUACAUGAGGAUCACCCAUGUUCCUC
apparent Kd [1]: 16.8 nM | apparent Kd [2]: 24.6 nM

GACUACGAGGGAGGAUAUCCUCAUUAAAAUGGUGGAGAAGGCCCUCUACAUGAGGAUCACCCAUGUAUCGCUAUAGUCAGAAAU
apparent Kd [3]: 10.8 nM | apparent Kd [4]: 6.53 nM

AUGAGAAUUGUUAGGAUAUCCGUAAGUAAGUACUGGGAGAAGGGACAUGAGGAUCACCCAUGUGAUAGCCGACU
apparent Kd [1]: 102 nM | apparent Kd [2]: 80.6 nM

UAAAGACAUGAGGAUCACCCAUGUGAGGAUAUCGGAGAUAACGGAACAUCAAGUUCGGCGAGAAGGCACAGGAA
apparent Kd [1]: 53.9 nM | apparent Kd [2]: 58.1 nM

AAAAAAAAAAGUCAGGAUAUGCAGGGCGGGACAUGAGGAUCACCCAUGUGGCGGAAAAAAAAAAAGCAGAAGGGACGAAUAAAAAA
apparent Kd [3]: 53.2 nM | apparent Kd [4]: 27.4 nM

CCAACCGGCACCGGUUGAACAUGAGGAUCACCCAUGUACUCCAGAAGGCCGCCCAAGAACGGAGUGGAGGAUAUGGAGGUUCUC
apparent Kd [3]: 15.5 nM | apparent Kd [4]: 12 nM

GUGUGCAGAGGAUAUACAGAGGAAAAGAAAAGAGAAGGGAGACAUGAGGAUCACCCAUGUAGAAGGCUGAGUGU
apparent Kd [1]: 64.4 nM | apparent Kd [2]: 91.8 nM

UGAUCUUUUGUUAGGAUAUGCUGUUGUUUUCAACAGCAGAAGGGACAUGAGGAUCACCCAUGUCUUGUCAUAAA
apparent Kd [1]: 12 nM | apparent Kd [2]: 16.4 nM

CGAUCGUUGCAGAAGGUUAUAAUUUUAUCUACAUGUUUAACAUGAGGAUCACCCAUGUUUUUGAUGAAGGAUAUGCAAGGGUCG
apparent Kd [1]: 6.88 nM | apparent Kd [2]: 7.12 nM

GGUGCGUAUGUGAGGAUAUGCUGGUCCUUGGAUCGGCAGAAGGCACAUGAGGAUCACCCAUGUGGUGUCGUACU
apparent Kd [1]: 300 nM | apparent Kd [2]: 25.5 nM

CAGGAUCAAGGAUAUCAUCGACGGAACAUGAGGAUCACCCAUGUGAUUGUGCUCUCCUUGUGAGAAGGUGGCGAAU
apparent Kd [1]: 38.5 nM | apparent Kd [2]: 36.7 nM

CCAAAAGCUACAGGAUAUCCGACUCGGUUGUCAGGAGAAGGGUGGCAAGACAUGAGGAUCACCCAUGUAGGGUCAUCCUUGAAA
apparent Kd [1]: 9.9 nM | apparent Kd [2]: 22.1 nM

UGAUAGGACAGAGGAUAUACAGAUAGGAUCUACUAUCAAACAUUCCUGACAUGAGGAUCACCCAUGUAGAAGGCUGUCCUAUCU
apparent Kd [1]: 21.9 nM | apparent Kd [2]: 72.8 nM

GUCGUUUAUGUAGGAUAUGCGAGGCGAGCCUAAGCAGAAGGACAUGAGGAUCACCCAUGUAUUGCGGUCUGCGUUCAGAUCGCU
apparent Kd [1]: 45 nM | apparent Kd [2]: 174 nM
